# Measured values from different studies.
# Observed: enzyme activity
# Mode: inhibitor
# CDK5 with p35: Cyclin-dependent kinase 5, with p35 (CDK5, Homo sapiens, UniProt Q00535)
# CDK5 with p25: Cyclin-dependent kinase 5, with p25 (CDK5, Homo sapiens, UniProt Q00535)
Structure (SMILES),target,method,tested at,time,remaining activity
Cc1ccc(C(=O)Nc2ccc(CN3CCN(C)CC3)c(C(F)(F)F)c2)cc1C#Cc1cnc2cccnn12,"Cyclin-dependent kinase 5 (CDK5, Homo sapiens, UniProt Q00535)",,23.5 nM,,98%
Cc1cnc(NC2CCOCC2)nc1-n1cnc(C(=O)NC(CN)c2cc(F)cc(Cl)c2)c1 (centres unmarked),CDK5 with p35,radiometric,1 µM,,4%
O=C(Nc1cnn(-c2csc(C(=O)NC3COC3)c2)c1)Nc1c(F)cccc1Cl,CDK5 with p35,,5 µM,,94.3%
CC(C)(O)[C@H]1CC[C@H](Nc2ccc3ncc(-c4cccc(C(F)(F)F)c4)n3n2)CC1,CDK5 with p35,,1 µM,,97.7%
CCN(CC)c1ccc(C2=NNC(=O)CC2C)cc1[N+](=O)[O-] (centres unmarked),CDK5 with p35,,10 µM,,109%
Cc1sc(C(=O)NC2COC2)cc1-n1cc(NC(=O)Nc2c(F)cccc2Cl)cn1,CDK5 with p35,,10 µM,,103%
CC[C@H](C)[C@H](NC(=O)[C@H](CCC(N)=O)NC(=O)[C@H](CC(C)C)NC(=O)[C@H](CCSC)NC(=O)[C@H](CCCCN)NC(=O)[C@H](CO)NC(=O)[C@H](CO)NC(=O)[C@H](CCSC)NC(=O)[C@H](CC(C)C)NC(=O)[C@H](CC(N)=O)NC(=O)[C@@H](NC(=O)[C@@H](NC(=O)[C@H](CO)NC(=O)[C@H](CC(C)C)NC(=O)[C@H](CS)NC(=O)[C@H](CCCNC(=N)N)NC(=O)[C@H](CC(=O)O)NC(=O)[C@H](Cc1c[nH]c2ccccc12)NC(=O)[C@H](Cc1ccccc1)NC(=O)[C@H](C)NC(=O)[C@H](CCC(=O)O)NC(=O)[C@@H](N)CCCCN)C(C)C)[C@@H](C)CC)C(=O)N[C@@H](CC(N)=O)C(=O)N[C@@H](C)C(=O)O,CDK5 with p25,radiometric,500 µM,20 min,28%
CC(C)(C)c1nc(-c2cccc(NS(=O)(=O)c3c(F)cccc3F)c2F)c(-c2ccnc(N)n2)s1,CDK5 with p35,radiometric,1 µM,,82%
CCCOc1ccc(OC)c(F)c1C(=O)c1ccc(C(=O)N[C@@H]2CNC[C@H]2NC(=O)c2ccc3[nH]ncc3c2)cc1,CDK5 with p25,,0.1 µM,,112%
O=C(Nc1cnn(-c2csc(C(=O)NC3COC3)c2)c1)Nc1ccccc1Cl,CDK5 with p35,,5 µM,,95.4%
COc1cc(Cl)c(C(=O)N[C@@H](CN[C@H]2CC[C@@H](N)CC2)Cc2ccc(C#N)cc2)cc1-c1ccc(CN[C@H](C)c2ccc(C)cc2)o1,CDK5 with p35,,1 µM,,88%
